A selection: hits, their analogues and other compounds. The true share with any hit is near 1.6%.
B2AR ag: activates human beta-2 adrenergic receptor causing internalization | response, % (concentration not given with the values) | 340,000 compounds, 0.43% hits | P07550 | Am2.2-beta2AR cells, FAP receptor internalization, flow cytometry;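 active means response above a set limit, near 3 SD of response in nonfluorescent compounds, cut at about 42% in these data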
ABHD5-PLIN5 inh: ABHD5-PLIN5 protein interaction inhibition | Q00G26+Q8WTS1 | Split G. princeps luciferase complementation, luminescence, 4 h | inhibition, % at 4 µM | 360,000 compounds, 0.78% hits;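 active means inhibition above the mean inhibition across every tested compound plus 3 SD, cut at about 22% in these data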;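 further: 0% = DMSO only wells and the 100% control is not disclosed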
TLR4-MyD88 BLA: blocks binding of human TLR4 to MyD88; O00206+Q99836; inhibition, % at 8.4 µM; 200,000 compounds, 0.18% hits; HeLa CL3-4 TLR4/MyD88 BLA complementation, FRET ratio; in the data active means inhibition above about 25%;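 further: 0% = vehicle and 100% = reference inhibitor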
Target sequence (O00206 whole entry, looked up): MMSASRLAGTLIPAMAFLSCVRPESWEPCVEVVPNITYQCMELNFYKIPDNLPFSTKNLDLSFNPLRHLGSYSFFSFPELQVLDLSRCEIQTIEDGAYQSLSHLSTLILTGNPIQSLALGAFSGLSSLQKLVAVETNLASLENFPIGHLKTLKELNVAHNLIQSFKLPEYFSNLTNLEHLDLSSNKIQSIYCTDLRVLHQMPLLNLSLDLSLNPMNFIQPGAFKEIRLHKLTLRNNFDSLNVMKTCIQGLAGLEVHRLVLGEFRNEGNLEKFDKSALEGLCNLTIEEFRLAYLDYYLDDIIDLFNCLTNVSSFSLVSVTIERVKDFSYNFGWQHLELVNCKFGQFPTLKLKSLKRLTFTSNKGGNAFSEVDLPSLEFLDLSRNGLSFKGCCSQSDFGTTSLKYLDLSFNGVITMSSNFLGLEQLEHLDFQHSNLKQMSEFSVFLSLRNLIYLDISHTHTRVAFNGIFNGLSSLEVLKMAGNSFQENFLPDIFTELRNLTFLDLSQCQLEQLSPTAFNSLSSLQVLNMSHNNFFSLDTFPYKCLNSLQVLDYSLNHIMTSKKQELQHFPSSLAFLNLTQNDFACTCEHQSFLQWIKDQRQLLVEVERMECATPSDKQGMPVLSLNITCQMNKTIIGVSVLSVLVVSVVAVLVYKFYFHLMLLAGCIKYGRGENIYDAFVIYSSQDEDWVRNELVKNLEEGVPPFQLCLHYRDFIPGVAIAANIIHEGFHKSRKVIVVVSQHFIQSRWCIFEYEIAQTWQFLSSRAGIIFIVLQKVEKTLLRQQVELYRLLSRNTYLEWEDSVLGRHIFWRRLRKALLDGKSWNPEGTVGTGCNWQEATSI
Target sequence (Q99836 whole entry, looked up): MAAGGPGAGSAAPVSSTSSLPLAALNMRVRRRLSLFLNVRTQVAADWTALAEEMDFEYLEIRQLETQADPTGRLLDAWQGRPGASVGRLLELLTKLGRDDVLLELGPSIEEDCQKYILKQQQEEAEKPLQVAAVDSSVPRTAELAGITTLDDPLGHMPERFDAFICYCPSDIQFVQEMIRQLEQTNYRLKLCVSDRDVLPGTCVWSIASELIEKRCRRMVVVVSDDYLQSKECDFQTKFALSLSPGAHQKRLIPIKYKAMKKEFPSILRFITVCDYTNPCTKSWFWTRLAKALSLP
Dynein cargo inh: dynein cargo transport inhibition. z-score, hits read low. 3617.4 mouse cells, GR-EGFP nuclear translocation imaging; test concentration mostly 20 µM; stimulated with dexamethasone, 1 µM; active compounds read low. 220,000 compounds, 0.47% hits. AID 1381;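 active means plate z-score of nuclear minus cytoplasmic receptor signal below a set negative limit, without overly bright fluorescence or cell loss, cut at about -3.5 in these data, passing the limit was not always enough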;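 further: z-score of nuclear minus cytoplasmic ring GR-EGFP intensity difference per well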
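Medium: Induction medium lacking tetracycline, stripped serum | Probe or stimulus: 1.0 µM final dexamethasone stimulus | Schedule: 48 h induction, then 1 h compound, then 30 min agonist, 37 °C | Signal: Automated 10x imaging of fixed Hoechst-stained cells | Evaluation: Per-cell GR-EGFP intensity, nucleus versus surrounding cytoplasmic ring, well-averaged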
TLR9-MyD88 block: blocks human TLR9 binding to MyD88; inhibition, % at 4.98 µM; 340,000 compounds, 0.21% hits; CHO BLA complementation TLR9-MyD88, CCF4 FRET ratio;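 active means inhibition above the mean over all tested compounds plus 3 SD, cut at about 21% in these data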;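 further: 0% = DMSO only wells and 100% = clavulanate BLA inhibitor control wells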
NOD2 RIPK2 PPI: NOD2-RIPK2 protein interaction inhibition | CHO BLA complementation NOD2-RIPK2, CCF4 ratio | inhibition, % at 4.98 µM | 360,000 compounds, 0.38% hits | AID 624267; in the data active means inhibition above about 21%;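 further: 0% = vehicle only and 100% = reference blocker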
B2AR ag CP1: human beta-2 adrenergic receptor agonism, cherry pick; AID 540358; percent response (surface receptor), % at 10 µM; shares compounds with B2AR ag; 1,100 compounds, 25% hits; Am2.2-beta2AR cells, FAP surface receptor, flow cytometry; active compounds read low;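 active means surface receptor percent response at or below 58%, roughly 3 SD from nonfluorescent compounds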
B2AR FAP counter: counter-screen for beta-2AR agonists: fluorescence in Am2.2 cells; 1,100 tested, under 10 active; FAP fluorogen flow cytometry, fluorescence counterscreen; active compounds read low; AID 588765; shares compounds with B2AR ag; calls only at 10 µM;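 active means percent response below a set limit in fluorescence channel 1 and below 50% in channel 8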
Numbers without * were called inactive; ! = not confirmed by another sample.

What do the screens show for `N#Cc1nc(Cc2ccccc2)oc1NCc1cccnc1`?
B2AR ag: -8; ABHD5-PLIN5 inh: 5; TLR4-MyD88 BLA: 11; Dynein cargo inh: -0.91; TLR9-MyD88 block: 6; NOD2 RIPK2 PPI: -12

What do the screens show for `COc1ccc(CN2C(=O)C(CC(=O)NCCN3CCOCC3)CC(C(=O)N3CCOCC3)=C2C)cc1` (configuration not stated)?
ABHD5-PLIN5 inh: 1; TLR9-MyD88 block: -1; NOD2 RIPK2 PPI: 15

Results for CCc1ccc(NC(=O)CCn2c(=O)c3cccn3c3ccccc32)cc1 ?
B2AR ag: 19; ABHD5-PLIN5 inh: -16; TLR9-MyD88 block: -7; NOD2 RIPK2 PPI: 2

How did Cc1ccc(Nc2c(-c3ccccn3)nc3cc(C)ccn23)cc1 do in these assays?
B2AR ag: 76*; ABHD5-PLIN5 inh: 6; TLR4-MyD88 BLA: 1; Dynein cargo inh: -1; TLR9-MyD88 block: 9; NOD2 RIPK2 PPI: 3; B2AR ag CP1: 128; B2AR FAP counter: inactive

What do the screens show for `COc1ccc(Cl)c2sc(N(CCN(C)C)C(=O)c3ccc4c(c3)OCCO4)nc12`?
B2AR ag: 44*; ABHD5-PLIN5 inh: 8; TLR9-MyD88 block: -1; NOD2 RIPK2 PPI: -9; B2AR ag CP1: 128; B2AR FAP counter: inactive

What do the screens show for `Cc1nc2cc(N3CCOCC3)c(NC(=O)C3CC3)cc2c(=O)n1Cc1ccccc1`?
B2AR ag: 49*; ABHD5-PLIN5 inh: -5; TLR4-MyD88 BLA: -21; Dynein cargo inh: -0.2; TLR9-MyD88 block: -4; NOD2 RIPK2 PPI: 2; B2AR ag CP1: 65; B2AR FAP counter: inactive

What do the screens show for `CCCC1CC(C(=O)NC(C(C)Cl)C2OC(SC)C(O)C(O)C2O)N(C)C1` (configuration not stated)?
B2AR ag: -12; ABHD5-PLIN5 inh: 5; TLR9-MyD88 block: -10; NOD2 RIPK2 PPI: -6

What do the screens show for `CNc1cncc(-c2ccc(OC)c(OC)c2)n1`?
ABHD5-PLIN5 inh: 6; NOD2 RIPK2 PPI: -1

Results for COc1ccc(N(C(=O)c2snc(C(N)=O)c2N)C(C(=O)NC2CCCCC2)c2ccc(C)o2)c(OC)c1 (configuration not stated) ?
B2AR ag: 11; ABHD5-PLIN5 inh: 2; TLR9-MyD88 block: -2; NOD2 RIPK2 PPI: -2

What do the screens show for `CCCC1OC(c2cc3c(cc2Cl)OCO3)OCC1CC` (configuration not stated)?
B2AR ag: 3; ABHD5-PLIN5 inh: 0; TLR9-MyD88 block: -8; NOD2 RIPK2 PPI: -3

What do the screens show for `COc1ccc(CNCCC(c2ccc(OC(C)C)cc2)c2ccccc2OC)cc1OC` (configuration not stated)?
B2AR ag: 12; ABHD5-PLIN5 inh: 13; TLR9-MyD88 block: 4; NOD2 RIPK2 PPI: 8; B2AR ag CP1: 105; B2AR FAP counter: inactive

What do the screens show for `COc1ccc(/C=N/n2cnc3c([nH]c4ccc(F)cc43)c2=O)cc1CSc1ccccn1`?
B2AR ag: 58*; ABHD5-PLIN5 inh: 3; Dynein cargo inh: 0.45; TLR9-MyD88 block: -6; NOD2 RIPK2 PPI: -10; B2AR ag CP1: 79; B2AR FAP counter: inactive

How did O=C(NC1(Cc2ccc(O)cc2)CCCCC1)c1ccccc1 do in these assays?
B2AR ag: 43*; ABHD5-PLIN5 inh: 0; TLR9-MyD88 block: 6; NOD2 RIPK2 PPI: 0; B2AR ag CP1: 41*; B2AR FAP counter: inactive

Results for CCn1c(SCC(=O)N2CCCC2)nnc1-c1ccc(N)cc1 ?
B2AR ag: 86*; ABHD5-PLIN5 inh: -3; TLR4-MyD88 BLA: 5; Dynein cargo inh: 0.26; TLR9-MyD88 block: -4; NOD2 RIPK2 PPI: 3; B2AR ag CP1: 6.8*; B2AR FAP counter: inactive

What do the screens show for `C=C(C)COc1ccc(-c2n[nH]c(C)c2-c2ccc(OC)cc2)c(O)c1`?
B2AR ag: 53*; ABHD5-PLIN5 inh: -16; TLR4-MyD88 BLA: 13; Dynein cargo inh: -1.2; TLR9-MyD88 block: 7; NOD2 RIPK2 PPI: 7; B2AR ag CP1: 115; B2AR FAP counter: inactive

What do the screens show for `O=C(Nc1ccc(Br)cc1)c1cccc(S(=O)(=O)Nc2cnc3ccccc3c2)c1`?
B2AR ag: 47*; ABHD5-PLIN5 inh: 1; TLR4-MyD88 BLA: -1; Dynein cargo inh: -0.72; TLR9-MyD88 block: -15; NOD2 RIPK2 PPI: -9; B2AR ag CP1: 104; B2AR FAP counter: inactive

What do the screens show for `CCCCNC(=O)C1c2ccccc2OCC(=O)N1CCc1ccccc1` (configuration not stated)?
ABHD5-PLIN5 inh: 1; NOD2 RIPK2 PPI: -13

What do the screens show for `CN(Cc1ccccc1F)c1nc(-c2cccnc2)nc2ccccc12`?
B2AR ag: 80*; ABHD5-PLIN5 inh: 5; TLR9-MyD88 block: 2; NOD2 RIPK2 PPI: 4; B2AR ag CP1: 53*; B2AR FAP counter: inactive

How did C=CCNc1ncnc2c1ncn2[C@H]1CN(CCN2CCOCC2)C[C@@H](CO)O1 do in these assays?
ABHD5-PLIN5 inh: -5; NOD2 RIPK2 PPI: 1

Results for CCNc1nc(NCC)nc(-n2nc(C)cc2C)n1 ?
B2AR ag: 3; ABHD5-PLIN5 inh: 0; TLR4-MyD88 BLA: 3; Dynein cargo inh: -0.79; TLR9-MyD88 block: -9; NOD2 RIPK2 PPI: 1; B2AR ag CP1: 113; B2AR FAP counter: inactive

Results for O=C(c1cc2c(ccc3ccccc32)o1)N1CCN(c2ncc(C(F)(F)F)cc2Cl)CC1 ?
B2AR ag: 98*; ABHD5-PLIN5 inh: 1; TLR4-MyD88 BLA: 1; Dynein cargo inh: 0.55; TLR9-MyD88 block: 13; NOD2 RIPK2 PPI: -2; B2AR ag CP1: 13*; B2AR FAP counter: inactive

What do the screens show for `O=C(CCC(=O)Nc1ccccc1)N/N=C/c1cccnc1`?
B2AR ag: 2; ABHD5-PLIN5 inh: -6; TLR9-MyD88 block: -9; NOD2 RIPK2 PPI: -6

What do the screens show for `Cc1cc(C)n(C(=O)CCCC(=O)n2nc(C)cc2C)n1`?
B2AR ag: 54*; ABHD5-PLIN5 inh: 1; TLR4-MyD88 BLA: -7; Dynein cargo inh: 0.51; TLR9-MyD88 block: -6; NOD2 RIPK2 PPI: -9; B2AR ag CP1: 92; B2AR FAP counter: inactive

Assay outcomes deposited in PubChem BioAssay by several laboratories.
